The test system of one assay is Gerbillinae. Put plainly: The compound was evaluated for the gerbil colon contraction. The class given is functional.
The test system of assay [1] is Cricetinae gen. sp. Put plainly: The compound was evaluated for the antifertility activity in hamster. The class given is functional. The gist of the method: (§1)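 Pregnant hamsters (80–90 g), ten per compound, mated one male per female. A single subcutaneous dose in ethanol was given on day 5 of pregnancy. The minimum effective dose is the lowest dose per hamster per day that leaves no pregnancies in the group of ten. Relative potency was derived by comparing this dose with that of natural PGF2α.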

The subject of assay [2] is Cricetinae gen. sp. Put plainly: The compound was evaluated for the hamster uterine contraction. The class given is functional, Cricetulus griseus.
The test system of assay [3] is Cricetinae gen. sp. Put plainly: The compound was evaluated for the antifertility activity in hamster; no activity observed at 50 ug. The class given is functional, organism-based. As to conditions: Cricetulus griseus. In short, it runs like this:
as §1

For the compound `CCCCC[C@@H](O)/C=C/[C@@]1(F)[C@H](C/C=C\CCCC(=O)OC)[C@H](O)C[C@@H]1O`, the relative potency turned out to be 0.001 with Gerbillinae, 0.17 in the assay on Cricetinae gen. sp. [1] and 0.004 in the assay with Cricetinae gen. sp. [2].

Regarding `CCCCC[C@@H](O)/C=C/[C@@]1(F)[C@H](O)C[C@H](O)[C@@H]1C/C=C\CCCC(=O)OC`, the results for the relative potency with Gerbillinae, with Cricetinae gen. sp. [1] and in the assay on Cricetinae gen. sp. [2] were 0.011, 1 and 0.022, respectively.

Turning to `CCCCC[C@H](O)/C=C/[C@@]1(F)[C@H](C/C=C\CCCC(=O)OC)[C@H](O)C[C@@H]1O`, the relative potency with Gerbillinae and in the assay with Cricetinae gen. sp. [2] was 0.0002 each time. Besides, the MED result in the assay on Cricetinae gen. sp. [3] is “No activity observed at 50 ug”.

Consider `CCCCC[C@H](O)/C=C/[C@@]1(F)[C@H](O)C[C@H](O)[C@@H]1C/C=C\CCCC(=O)OC`, for which the relative potency was found to be 0.001 in the assay on Gerbillinae, 12.5 with Cricetinae gen. sp. [1] and 0.28 in the assay on Cricetinae gen. sp. [2].

In the case of `CCCCC[C@H](O)/C=C/[C@@]1(F)[C@H](O)C[C@H](O)[C@@H]1C/C=C\CCCC(=O)O`, the results for the relative potency in the assay with Gerbillinae, with Cricetinae gen. sp. [1] and in the assay on Cricetinae gen. sp. [2] were 0.23, 25 and 0.65, respectively.

The values above are taken from ChEMBL document CHEMBL1121595, “Fluoroprostaglandins: synthesis and biological evaluation of the methyl esters of (+)-12-fluoro-, (-)-ent-12-fluoro-, (+)-15-epi-fluoro-, and (-)-ent-15 epi-12-fluoroprostaglandin F2 alpha” (1980).
